The record followed here is ChEMBL document CHEMBL4196093, “Small-Molecule Activator of UNC-51-Like Kinase 1 (ULK1) That Induces Cytoprotective Autophagy for Parkinson's Disease Treatment” (J Med Chem, 2018).

The target in test [1] is T1, Serine/threonine-protein kinase ULK1 (Homo sapiens) (UniProt O75385).
T1 sequence (whole entry): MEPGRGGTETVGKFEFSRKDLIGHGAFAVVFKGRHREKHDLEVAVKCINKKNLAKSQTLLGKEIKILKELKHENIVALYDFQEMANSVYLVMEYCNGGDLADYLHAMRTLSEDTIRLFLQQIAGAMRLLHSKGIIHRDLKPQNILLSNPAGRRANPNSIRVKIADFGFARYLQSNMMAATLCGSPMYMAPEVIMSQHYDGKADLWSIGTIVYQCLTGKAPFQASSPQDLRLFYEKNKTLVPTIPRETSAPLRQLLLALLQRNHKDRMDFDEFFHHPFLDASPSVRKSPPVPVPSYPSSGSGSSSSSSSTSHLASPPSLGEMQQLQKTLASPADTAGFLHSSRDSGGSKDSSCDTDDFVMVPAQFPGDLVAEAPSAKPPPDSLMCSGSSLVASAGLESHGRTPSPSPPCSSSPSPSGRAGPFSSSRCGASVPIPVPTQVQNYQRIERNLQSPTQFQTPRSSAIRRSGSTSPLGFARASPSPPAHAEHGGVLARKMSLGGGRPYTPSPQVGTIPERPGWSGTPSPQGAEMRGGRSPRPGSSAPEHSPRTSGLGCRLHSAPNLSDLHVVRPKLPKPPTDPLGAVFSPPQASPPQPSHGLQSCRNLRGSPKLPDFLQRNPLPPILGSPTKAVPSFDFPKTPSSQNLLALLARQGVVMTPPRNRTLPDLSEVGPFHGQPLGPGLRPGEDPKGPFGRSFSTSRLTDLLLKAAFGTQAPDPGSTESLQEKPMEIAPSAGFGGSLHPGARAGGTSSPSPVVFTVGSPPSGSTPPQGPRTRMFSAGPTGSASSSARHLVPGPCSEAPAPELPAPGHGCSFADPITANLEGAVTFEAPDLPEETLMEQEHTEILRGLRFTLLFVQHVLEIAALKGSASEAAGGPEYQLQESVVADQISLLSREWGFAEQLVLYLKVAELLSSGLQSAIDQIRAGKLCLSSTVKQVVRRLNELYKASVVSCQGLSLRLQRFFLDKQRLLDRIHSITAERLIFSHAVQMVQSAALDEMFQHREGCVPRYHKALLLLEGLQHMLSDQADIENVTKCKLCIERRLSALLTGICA
The test is described as follows: Induction of human recombinant N-terminal GST tagged-ULK1 (1 to 649 residues) kinase activity expressed in baculovirus infected insect Sf9 cells at 100 nM using MBP as substrate after 60 mins by ADP-glo assay relative to control. In a few lines:
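Recombinant human ULK1 (10 ng) with MBP (0.1 µg/µl)/10 µM ATP and compound at 100 nM in 40 mM Tris pH 7.5, 20 mM MgCl2, 50 µM DTT, 0.1 mg/ml BSA. Incubated 60 min at room temperature; ADP-Glo luminescence read. Three independent experiments, mean ± SEM.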
In general terms: ADP-Glo turns the ADP formed in a reaction into a luminescent signal.

Test [2] deals with T1, Serine/threonine-protein kinase ULK1 (Homo sapiens). The test is described as follows: Induction of ULK1-mediated autophagy in human SH-SY5Y cells at 1 uM after 6 hrs by MDC-staining based flow cytometric analysis relative to control. Format: cell-based. In a few lines:
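Autophagy scored as percentage of MDC-positive SH-SY5Y cells by flow cytometry after 1 µM compound; mean ± SEM.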
(Flow cytometry measures light scatter and fluorescence of single cells or particles in a stream.)

In the case of `COc1ccc(N2CCN(CC(OC(=O)c3cccc(Cl)c3)c3ccccc3)CC2)cc1` (configuration not stated), the figures for the Activity in test [1] and in test [2] were 163% and 13.4%, respectively.

With `COc1cccc(CCN[C@@H](C(=O)Nc2ccc(F)cc2F)c2ccccc2)c1`, the Activity in test [1] was 148%; in test [2], 20.6%.

`O=C(Nc1cccc(Br)c1)[C@H](NC(=S)Nc1cc(C(F)(F)F)cc(C(F)(F)F)c1)c1ccccc1`: the Activity in test [1] came out at 217%; in test [2] it was 39.6%.

Regarding `Cc1ccccc1NC(=O)[C@H](NCCc1ccc([N+](=O)[O-])cc1)c1ccccc1`, the Activity in test [1] came out at 142%; in test [2], 16.6%.

`COc1ccc(NC(=O)N[C@@H](C(=O)N[C@H](C)c2cc(F)ccc2F)c2ccccc2)cc1`: the Activity in test [1] is 153%; in test [2], 30.9%.

Regarding `Cc1ccc(NC(=O)N[C@@H](C(=O)Nc2ccccc2C)c2ccccc2)cc1`, the Activity worked out at 174% in test [1] and 34.9% in test [2].

Turning to `CN1CCN(CC(OC(=O)c2ccc(-c3ccccc3)cc2)c2ccccc2)CC1` (configuration not stated), the Activity was 142% in test [1] and 7.41% in test [2].

As to `O=C(Nc1ccc(C(F)(F)F)cc1)N[C@@H](C(=O)Nc1cc(F)ccc1F)c1ccccc1`, the Activity in test [1] came to 227%; in test [2], 43.6%.

`O=C(Nc1ccccc1Cl)N[C@@H](C(=O)Nc1cccc(Br)c1)c1ccccc1`: the values for the Activity in test [1] and in test [2] were 161% and 26.3%, respectively.

Turning to `COc1ccc(NC(=O)N[C@@H](C(=O)Nc2cccc(Br)c2)c2ccccc2)cc1`, the Activity in test [1] came to 157%; in test [2], 28.6%.

As to `Cc1ccccc1NC(=O)[C@H](NC(=O)Nc1cccc2ccccc12)c1ccccc1`, the Activity in test [1] is 146%; in test [2] it was 24.4%.

As for `O=C(Nc1ccc(F)cc1F)[C@H](NCCc1cccc(F)c1)c1ccccc1`, the Activity is 161% in test [1] and 23.4% in test [2].

For `COc1ccc(CCNC(=O)N[C@@H](C(=O)Nc2c(C)cccc2C)c2ccccc2)cc1OC`, the values for the Activity in test [1] and in test [2] were 144% and 23.2%, respectively.

`COc1ccc(N2CCN(CC(OC(=O)c3ccc(C(F)(F)F)cc3)c3ccccc3)CC2)cc1` (configuration not stated): the Activity was 171% in test [1] and 14.2% in test [2].

`COc1ccc(N2CCN(CC(OC(=O)c3ccc(F)cc3)c3ccccc3)CC2)cc1` (configuration not stated): the results for the Activity in test [1] and in test [2] were 168% and 11.1%, respectively.

On to `COc1ccc(CC(=O)OC(CN2CCN(C)CC2)c2ccccc2)cc1OC` (configuration not stated), for which the Activity stood at 139% in test [1] and 6.22% in test [2].

With `COc1ccc(CCNC(=O)N[C@@H](C(=O)Nc2cccc(Cl)c2)c2ccccc2)cc1OC`, the results for the Activity in test [1] and in test [2] were 168% and 31.1%, respectively.

For the compound `Cc1cccc(C)c1NC(=O)N[C@@H](C(=O)Nc1cc(F)ccc1F)c1ccccc1`, the values for the Activity in test [1] and in test [2] were 147% and 24.9%, respectively.

`Cc1ccccc1NC(=O)[C@H](NC(=O)Nc1ccccc1Cl)c1ccccc1`: the Activity in test [1] amounted to 30.4%; in test [2], 36.8%.

For `COc1ccc(CCNC(=O)N[C@@H](C(=O)Nc2ccc(C)cc2)c2ccccc2)cc1OC`, the Activity in test [1] was found to be 148%; in test [2], 24.3%.

`C[C@@H](NC(=O)[C@H](NC(=O)Nc1cccc(Cl)c1)c1ccccc1)c1ccccc1`: the results for the Activity in test [1] and in test [2] were 169% and 22.7%, respectively.

For the compound `Cc1ccccc1NC(=O)[C@H](NCCc1ccc(O)cc1)c1ccccc1`, the Activity in test [1] was found to be 158%; in test [2], 21%.

For `O=C(Nc1cccc(Cl)c1)N[C@@H](C(=O)Nc1cc(F)ccc1F)c1ccccc1`, the Activity in test [1] came out at 159%; in test [2], 24.7%.

Turning to `COc1ccc(N2CCN(CC(OC(=O)c3ccc(Cl)cc3Cl)c3ccccc3)CC2)cc1` (configuration not stated), the Activity in test [1] turned out to be 150%; in test [2], 11.8%.

Consider `Cc1ccccc1NC(=O)[C@H](NCCc1ccc2[nH]ccc2c1)c1ccccc1`, for which the Activity in test [1] was determined as 144%; in test [2] it was 16.8%.

Consider `O=C(Nc1cccc2ccccc12)N[C@@H](C(=O)Nc1cccc(Br)c1)c1ccccc1`, for which the results for the Activity in test [1] and in test [2] were 150% and 24.6%, respectively.

Regarding `COc1ccc(NC(=O)N[C@@H](C(=O)N[C@H](C)c2ccccc2)c2ccccc2)cc1`, the Activity in test [1] is 145%; in test [2] it was 19.2%.

With `Cc1ccccc1NC(=O)[C@H](NC(=S)Nc1ccccc1)c1ccccc1`, the Activity in test [1] was determined as 179%; in test [2], 36.2%.

In the case of `CN1CCN(CC(OC(=O)c2ccc3ncccc3c2)c2ccccc2)CC1` (configuration not stated), the values for the Activity in test [1] and in test [2] were 181% and 12.5%, respectively.

For `Cc1ccccc1NC(=O)[C@H](NCCc1ccc(Cl)c(Cl)c1)c1ccccc1`, the values for the Activity in test [1] and in test [2] were 153% and 20.3%, respectively.

On to `Cc1ccccc1NC(=O)[C@H](NCCc1ccc(F)cc1)c1ccccc1`, for which the Activity in test [1] was 164%; in test [2], 24.5%.

On to `O=C(Nc1ccc(F)cc1F)[C@H](NCCc1cccc2ccccc12)c1ccccc1`, for which the Activity in test [1] amounted to 168%; in test [2], 26.2%.

In the case of `O=C(Nc1cccc2ccccc12)N[C@@H](C(=O)Nc1cc(F)ccc1F)c1ccccc1`, the Activity in test [1] stood at 151%; in test [2], 22.3%.

As to `Cc1ccccc1NC(=O)[C@H](NC(=O)Nc1ccc(C(F)(F)F)cc1)c1ccccc1`, the values for the Activity in test [1] and in test [2] were 183% and 38.4%, respectively.

In the case of `C[C@@H](NC(=O)[C@H](NC(=O)Nc1ccc(C(F)(F)F)cc1)c1ccccc1)c1ccccc1`, the Activity in test [1] is 209%; in test [2] it was 38.3%.

`O=C(Nc1ccc(F)cc1F)[C@H](NCCc1ccc(Cl)c(Cl)c1)c1ccccc1`: the Activity in test [1] turned out to be 174%; in test [2] it was 31.4%.

For the compound `COc1ccc(N2CCN(CC(OC(=O)c3ccc(-c4ccccc4)cc3)c3ccccc3)CC2)cc1` (configuration not stated), the Activity in test [1] came out at 147%; in test [2], 9.2%.

With `Cc1ccc(NC(=O)N[C@@H](C(=O)Nc2cc(F)ccc2F)c2ccccc2)cc1`, the Activity in test [1] was determined as 153%; in test [2] it was 24%.

Consider `COc1ccc(CCNC(=O)N[C@@H](C(=O)Nc2cccc3ccccc23)c2ccccc2)cc1OC`, for which the values for the Activity in test [1] and in test [2] were 139% and 20.9%, respectively.

On to `Cc1ccccc1NC(=O)[C@H](NC(=O)Nc1c(C)cccc1C)c1ccccc1`, for which the Activity was 149% in test [1] and 24.2% in test [2].

Consider `Cc1cccc(C)c1NC(=O)N[C@@H](C(=O)Nc1cccc(Br)c1)c1ccccc1`, for which the Activity in test [1] came out at 155%; in test [2], 27.1%.

Take `C[C@@H](NC(=O)[C@H](NC(=O)Nc1ccccc1Cl)c1ccccc1)c1ccccc1`: the Activity in test [1] was 158%; in test [2] it was 19.3%.

On to `COc1ccc(N2CCN(CC(OC(=O)c3ccc(C)cc3)c3ccccc3)CC2)cc1` (configuration not stated), for which the figures for the Activity in test [1] and in test [2] were 139% and 4.51%, respectively.

`Cc1ccccc1NC(=O)[C@H](NCCc1cc(Cl)ccc1O)c1ccccc1`: the Activity was determined as 146% in test [1] and 15.3% in test [2].

On to `O=C(Nc1ccc(F)cc1F)[C@H](NCCc1ccc(O)cc1)c1ccccc1`, for which the Activity in test [1] was determined as 198%; in test [2], 32.1%.

For `COc1ccc(C(=O)OC(CN2CCN(c3ccc(OC)cc3)CC2)c2ccccc2)cc1` (configuration not stated), the Activity in test [1] came out at 155%; in test [2] it was 11.2%.

Turning to `Cc1ccc(NC(=O)N[C@@H](C(=O)N[C@H](C)c2ccccc2)c2ccccc2)cc1`, the Activity came out at 148% in test [1] and 16.6% in test [2].

Consider `COc1ccc(CCNC(=O)N[C@@H](C(=O)Nc2ccc(C(F)(F)F)cc2)c2ccccc2)cc1OC`, for which the figures for the Activity in test [1] and in test [2] were 163% and 33.5%, respectively.

For the compound `O=C(Nc1ccc(C(F)(F)F)cc1)N[C@@H](C(=O)Nc1cccc(Br)c1)c1ccccc1`, the Activity in test [1] was determined as 179%; in test [2] it was 33.6%.

On to `Cc1ccccc1NC(=O)[C@H](NC(=O)Nc1cccc(Cl)c1)c1ccccc1`, for which the values for the Activity in test [1] and in test [2] were 156% and 27.4%, respectively.

Consider `CN(C)c1ccc(CCN[C@@H](C(=O)Nc2ccc(F)cc2F)c2ccccc2)cc1`, for which the Activity in test [1] was found to be 149%; in test [2], 20.2%.
